From ChEMBL document CHEMBL1765020, “Synthesis and structure-affinity relationships of novel dibenzylideneacetone derivatives as probes for β-amyloid plaques” (J Med Chem, 2011)

Assays:
Intestine [1] = experiment: Biodistribution in ddY mouse intestine at 1 uCi/100 uL, iv after 2 mins by gamma counting; format: ADME, organism-based; details: in vivo
Summary of the method: (§1)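 Normal female ddY mice (5 weeks, about 20 g; n = 4 per group) received radiotracer iv. Organs were removed and weighed at 2–120 min and counted in a γ-counter. Percent dose per gram of wet tissue was calculated against diluted aliquots of the injected material and reported as mean ± SD.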

Brain [2] = experiment: Biodistribution in ddY mouse brain at 1 uCi/100 uL, iv after 2 mins by gamma counting; format: ADME, organism-based; details: in vivo; summary of the method: as §1
Thyroid gland [3] = experiment: Biodistribution in ddY mouse thyroid at 1 uCi/100 uL, iv after 15 mins by gamma counting; format: ADME, organism-based; details: in vivo, 0.25 h
Brain [4] = experiment: Biodistribution in ddY mouse brain at 1 uCi/100 uL, iv after 30 mins by gamma counting; format: ADME, organism-based; details: in vivo, 0.5 h; summary of the method: as §1
Intestine [5] = experiment: Biodistribution in ddY mouse intestine at 1 uCi/100 uL, iv after 60 mins by gamma counting; format: ADME, organism-based; details: in vivo, 1 h; summary of the method: as §1
Spleen [6] = experiment: Biodistribution in ddY mouse spleen at 1 uCi/100 uL, iv after 30 mins by gamma counting; format: ADME, organism-based; details: in vivo, 0.5 h
Lung [7] = experiment: Biodistribution in ddY mouse lung at 1 uCi/100 uL, iv after 120 mins by gamma counting; format: ADME, organism-based; details: in vivo, 2 h
[8] = Partition coefficient, log D of the compound; format: physicochemical; details: octanol/water
Summary of the method: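 Radiotracer partitioned between n-octanol and PBS: vortexed 3 min at room temperature, centrifuged 5 min at 3000 rpm. Weighed samples of the octanol (100 μL) and buffer (500 μL) layers were counted. log D is the log of the ratio of counts per gram, octanol versus PBS.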

Liver [9] = experiment: Biodistribution in ddY mouse liver at 1 uCi/100 uL, iv after 60 mins by gamma counting; format: ADME, organism-based; details: in vivo, 1 h
Stomach [10] = experiment: Biodistribution in ddY mouse stomach at 1 uCi/100 uL, iv after 30 mins by gamma counting; format: ADME, organism-based; details: in vivo, 0.5 h
Thyroid gland [11] = experiment: Biodistribution in ddY mouse thyroid at 1 uCi/100 uL, iv after 120 mins by gamma counting; format: ADME, organism-based; details: in vivo, 2 h
Liver [12] = experiment: Biodistribution in ddY mouse liver at 1 uCi/100 uL, iv after 120 mins by gamma counting; format: ADME, organism-based; details: in vivo, 2 h
Intestine [13] = experiment: Biodistribution in ddY mouse intestine at 1 uCi/100 uL, iv after 30 mins by gamma counting; format: ADME, organism-based; details: in vivo, 0.5 h; summary of the method: as §1
Spleen [14] = experiment: Biodistribution in ddY mouse spleen at 1 uCi/100 uL, iv after 60 mins by gamma counting; format: ADME, organism-based; details: in vivo, 1 h
Spleen [15] = experiment: Biodistribution in ddY mouse spleen at 1 uCi/100 uL, iv after 15 mins by gamma counting; format: ADME, organism-based; details: in vivo, 0.25 h
Stomach [16] = experiment: Biodistribution in ddY mouse stomach at 1 uCi/100 uL, iv after 60 mins by gamma counting; format: ADME, organism-based; details: in vivo, 1 h
Intestine [17] = experiment: Biodistribution in ddY mouse intestine at 1 uCi/100 uL, iv after 15 mins by gamma counting; format: ADME, organism-based; details: in vivo, 0.25 h; summary of the method: as §1
Stomach [18] = experiment: Biodistribution in ddY mouse stomach at 1 uCi/100 uL, iv after 15 mins by gamma counting; format: ADME, organism-based; details: in vivo, 0.25 h
Lung [19] = experiment: Biodistribution in ddY mouse lung at 1 uCi/100 uL, iv after 15 mins by gamma counting; format: ADME, organism-based; details: in vivo, 0.25 h
Brain [20] = experiment: Biodistribution in ddY mouse brain at 1 uCi/100 uL, iv after 120 mins by gamma counting; format: ADME, organism-based; details: in vivo, 2 h; summary of the method: as §1
Kidney [21] = experiment: Biodistribution in ddY mouse kidney at 1 uCi/100 uL, iv after 2 mins by gamma counting; format: ADME, organism-based; details: in vivo; summary of the method: as §1
Blood [22] = experiment: Biodistribution in ddY mouse blood at 1 uCi/100 uL, iv after 30 mins by gamma counting; format: ADME, organism-based; details: in vivo, 0.5 h; summary of the method: as §1
Kidney [23] = experiment: Biodistribution in ddY mouse kidney at 1 uCi/100 uL, iv after 60 mins by gamma counting; format: ADME, organism-based; details: in vivo, 1 h
Stomach [24] = experiment: Biodistribution in ddY mouse stomach at 1 uCi/100 uL, iv after 120 mins by gamma counting; format: ADME, organism-based; details: in vivo, 2 h
Lung [25] = experiment: Biodistribution in ddY mouse lung at 1 uCi/100 uL, iv after 30 mins by gamma counting; format: ADME, organism-based; details: in vivo, 0.5 h
Heart [26] = experiment: Biodistribution in ddY mouse heart at 1 uCi/100 uL, iv after 15 mins by gamma counting; format: ADME, organism-based; details: in vivo, 0.25 h; summary of the method: as §1
Blood [27] = experiment: Biodistribution in ddY mouse blood at 1 uCi/100 uL, iv after 60 mins by gamma counting; format: ADME, organism-based; details: in vivo, 1 h; summary of the method: as §1
Lung [28] = experiment: Biodistribution in ddY mouse lung at 1 uCi/100 uL, iv after 60 mins by gamma counting; format: ADME, organism-based; details: in vivo, 1 h
Liver [29] = experiment: Biodistribution in ddY mouse liver at 1 uCi/100 uL, iv after 15 mins by gamma counting; format: ADME, organism-based; details: in vivo, 0.25 h
Heart [30] = experiment: Biodistribution in ddY mouse heart at 1 uCi/100 uL, iv after 2 mins by gamma counting; format: ADME, organism-based; details: in vivo; summary of the method: as §1
Brain [31] = experiment: Ratio of drug uptake in ddY mouse brain at 1 uCi/100 uL, iv after 2 mins to drug uptake in ddY mouse brain at 1 uCi/100 uL, iv after 60 mins; format: ADME, organism-based; details: in vivo
Summary of the method: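 Normal female ddY mice (5 weeks) received the radiotracer iv, and brain uptake (% ID/g, n = 4) was measured by gamma counting at 2 and 60 min. The index is brain uptake at 2 min divided by brain uptake at 60 min.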

Brain [32] = experiment: Biodistribution in ddY mouse brain at 1 uCi/100 uL, iv after 60 mins by gamma counting; format: ADME, organism-based; details: in vivo, 1 h; summary of the method: as §1
Intestine [33] = experiment: Biodistribution in ddY mouse intestine at 1 uCi/100 uL, iv after 120 mins by gamma counting; format: ADME, organism-based; details: in vivo, 2 h; summary of the method: as §1
Kidney [34] = experiment: Biodistribution in ddY mouse kidney at 1 uCi/100 uL, iv after 30 mins by gamma counting; format: ADME, organism-based; details: in vivo, 0.5 h
Blood [35] = experiment: Biodistribution in ddY mouse blood at 1 uCi/100 uL, iv after 120 mins by gamma counting; format: ADME, organism-based; details: in vivo, 2 h; summary of the method: as §1
Thyroid gland [36] = experiment: Biodistribution in ddY mouse thyroid at 1 uCi/100 uL, iv after 30 mins by gamma counting; format: ADME, organism-based; details: in vivo, 0.5 h
Liver [37] = experiment: Biodistribution in ddY mouse liver at 1 uCi/100 uL, iv after 30 mins by gamma counting; format: ADME, organism-based; details: in vivo, 0.5 h
Thyroid gland [38] = experiment: Biodistribution in ddY mouse thyroid at 1 uCi/100 uL, iv after 2 mins by gamma counting; format: ADME, organism-based; details: in vivo
Heart [39] = experiment: Biodistribution in ddY mouse heart at 1 uCi/100 uL, iv after 60 mins by gamma counting; format: ADME, organism-based; details: in vivo, 1 h; summary of the method: as §1
Kidney [40] = experiment: Biodistribution in ddY mouse kidney at 1 uCi/100 uL, iv after 15 mins by gamma counting; format: ADME, organism-based; details: in vivo, 0.25 h; summary of the method: as §1
Thyroid gland [41] = experiment: Biodistribution in ddY mouse thyroid at 1 uCi/100 uL, iv after 60 mins by gamma counting; format: ADME, organism-based; details: in vivo, 1 h
Liver [42] = experiment: Biodistribution in ddY mouse liver at 1 uCi/100 uL, iv after 2 mins by gamma counting; format: ADME, organism-based; details: in vivo
Blood [43] = experiment: Biodistribution in ddY mouse blood at 1 uCi/100 uL, iv after 2 mins by gamma counting; format: ADME, organism-based; details: in vivo; summary of the method: as §1
Heart [44] = experiment: Biodistribution in ddY mouse heart at 1 uCi/100 uL, iv after 120 mins by gamma counting; format: ADME, organism-based; details: in vivo, 2 h; summary of the method: as §1
Lung [45] = experiment: Biodistribution in ddY mouse lung at 1 uCi/100 uL, iv after 2 mins by gamma counting; format: ADME, organism-based; details: in vivo
Blood [46] = experiment: Biodistribution in ddY mouse blood at 1 uCi/100 uL, iv after 15 mins by gamma counting; format: ADME, organism-based; details: in vivo, 0.25 h; summary of the method: as §1
Kidney [47] = experiment: Biodistribution in ddY mouse kidney at 1 uCi/100 uL, iv after 120 mins by gamma counting; format: ADME, organism-based; details: in vivo, 2 h; summary of the method: as §1
Spleen [48] = experiment: Biodistribution in ddY mouse spleen at 1 uCi/100 uL, iv after 120 mins by gamma counting; format: ADME, organism-based; details: in vivo, 2 h
Spleen [49] = experiment: Biodistribution in ddY mouse spleen at 1 uCi/100 uL, iv after 2 mins by gamma counting; format: ADME, organism-based; details: in vivo
Stomach [50] = experiment: Biodistribution in ddY mouse stomach at 1 uCi/100 uL, iv after 2 mins by gamma counting; format: ADME, organism-based; details: in vivo
Heart [51] = experiment: Biodistribution in ddY mouse heart at 1 uCi/100 uL, iv after 30 mins by gamma counting; format: ADME, organism-based; details: in vivo, 0.5 h; summary of the method: as §1
Brain [52] = experiment: Biodistribution in ddY mouse brain at 1 uCi/100 uL, iv after 15 mins by gamma counting; format: ADME, organism-based; details: in vivo, 0.25 h; summary of the method: as §1

Drug uptake (Intestine [1]): 1.38 % ID/g
Drug uptake (Brain [2]): 1.59 % ID/g
Drug uptake (Thyroid gland [3]): 14.93 % ID/g
Drug uptake (Brain [4]): 0.63 % ID/g
Drug uptake (Intestine [5]): 7.68 % ID/g
Drug uptake (Spleen [6]): 12.26 % ID/g
Drug uptake (Lung [7]): 3.35 % ID/g
logD [8]: 3.66
Drug uptake (Liver [9]): 11.54 % ID/g
Drug uptake (Stomach [10]): 1.85 % ID/organ
Drug uptake (Thyroid gland [11]): 32.22 % ID/g
Drug uptake (Liver [12]): 16.47 % ID/g
Drug uptake (Intestine [13]): 11.62 % ID/g
Drug uptake (Spleen [14]): 6.28 % ID/g
Drug uptake (Spleen [15]): 9.94 % ID/g
Drug uptake (Stomach [16]): 0.61 % ID/organ
Drug uptake (Intestine [17]): 7.38 % ID/g
Drug uptake (Stomach [18]): 1.75 % ID/organ
Drug uptake (Lung [19]): 12.97 % ID/g
Drug uptake (Brain [20]): 0.26 % ID/g
Drug uptake (Kidney [21]): 15.86 % ID/g
Drug uptake (Blood [22]): 3.98 % ID/g
Drug uptake (Kidney [23]): 7 % ID/g
Drug uptake (Stomach [24]): 0.77 % ID/organ
Drug uptake (Lung [25]): 6.91 % ID/g
Drug uptake (Heart [26]): 2.69 % ID/g
Drug uptake (Blood [27]): 2.16 % ID/g
Drug uptake (Lung [28]): 3.64 % ID/g
Drug uptake (Liver [29]): 32.8 % ID/g
Drug uptake (Heart [30]): 6.42 % ID/g
Ratio (Brain [31]): 5.68
Drug uptake (Brain [32]): 0.28 % ID/g
Drug uptake (Intestine [33]): 17.65 % ID/g
Drug uptake (Kidney [34]): 15.63 % ID/g
Drug uptake (Blood [35]): 2.29 % ID/g
Drug uptake (Thyroid gland [36]): 26.77 % ID/g
Drug uptake (Liver [37]): 24.64 % ID/g
Drug uptake (Thyroid gland [38]): 11.56 % ID/g
Drug uptake (Heart [39]): 1.03 % ID/g
Drug uptake (Kidney [40]): 22.23 % ID/g
Drug uptake (Thyroid gland [41]): 23.53 % ID/g
Drug uptake (Liver [42]): 44.64 % ID/g
Drug uptake (Blood [43]): 11.62 % ID/g
Drug uptake (Heart [44]): 1.19 % ID/g
Drug uptake (Lung [45]): 24.45 % ID/g
Drug uptake (Blood [46]): 6.58 % ID/g
Drug uptake (Kidney [47]): 8.55 % ID/g
Drug uptake (Spleen [48]): 7.34 % ID/g
Drug uptake (Spleen [49]): 11.59 % ID/g
Drug uptake (Stomach [50]): 1.16 % ID/organ
Drug uptake (Heart [51]): 1.62 % ID/g
Drug uptake (Brain [52]): 1.11 % ID/g
Structure (SMILES): CN(C)c1ccc(/C=C/C(=O)/C=C/c2ccc([125I])cc2)cc1
